24 compounds from ChEMBL document CHEMBL4270517, “New 6- and 7-heterocyclyl-1H-indole derivatives as potent tubulin assembly and cancer cell growth inhibitors” (Eur J Med Chem, 2018) can be followed below.

pIC50: −log10 of the molar value. Active and inactive are the calls of the source. The calls are words filed in the database; no cut-off is given here.

Test [1] addresses Tubulin. As to the kind of experiment: Inhibition of tubulin polymerization (unknown origin) preincubated for 15 mins followed by GTP addition measured for 20 mins by spectrophotometric method. It is filed as protein-complex assay, Homo sapiens. The method in brief: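 Purified tubulin at 10 µM in 0.8 M monosodium glutamate pH 6.6 with 4% DMSO and varying compound; preincubated 15 min at 30 °C, chilled on ice, GTP to 0.4 mM added, turbidity at 350 nm followed 20 min at 30 °C. Extent of assembly measured; IC50 derived.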

In test [2] the target is T1, Tubulin (Homo sapiens) (UniProt P68371+Q9H4B7+P0DPH7+P68366+Q13509+Q71U36+P04350+Q3ZCM7+P07437+P68363+Q9BQE3+Q6PEY2+Q13885+Q9BVA1+Q9BUF5). The test can be described thus: Inhibition of [3H]colchicine binding to tubulin (unknown origin) at 5 uM after 10 mins relative to control. It is filed as protein-complex assay.
The subject of test [3] is MCF7. The test can be described thus: Growth inhibition of human MCF7 cells after 96 hrs by trypan blue exclusion assay. The conditions noted are these: MCF7, 96 h. It is filed as functional, cell-based.
Test [4] relates to HepG2. As to the kind of experiment: Growth inhibition of human HepG2 cells after 48 hrs by MTT assay. It is filed as functional, cell-based. Particulars: HepG2, 48 h. For orientation: Tetrazolium dyes change colour on reduction, which living cells bring about.
Test [5] concerns OVCAR-8. The test can be described thus: Growth inhibition of human OVCAR8 cells after 96 hrs by trypan blue exclusion assay. It is filed as functional, cell-based. The conditions noted are these: OVCAR-8, 96 h.
Test [6] has as its system NCI/ADR-RES. The test can be described thus: Growth inhibition of human NCI/ADR-RES cells after 96 hrs by trypan blue exclusion assay. It is filed as functional, cell-based.
For test [7], the target named is T1, Tubulin (Homo sapiens). The test can be described thus: Inhibition of tubulin polymerization in human HeLa cells assessed as fragmented or multipolar spindles formation at 20 to 50 nM by DAPI staining based immunofluorescence analysis. It is filed as cell-based. Summed up: (§1)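 HeLa cells on poly-L-lysine coverslips treated 24 h with 20–100 nM compound, fixed in methanol 6 min, immunostained for α-tubulin (FITC secondary), DNA counterstained with DAPI; spindle and microtubule morphology of mitotic cells examined by epifluorescence microscopy with 100× oil objective.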

Test [8] addresses T1, Tubulin (Homo sapiens). The test can be described thus: Inhibition of tubulin polymerization in human HeLa cells assessed as microtubule asters formation at 100 nM by DAPI staining based immunofluorescence analysis. It is filed as cell-based. The method in brief:
as §1

Test [9] deals with HeLa. The test can be described thus: Induction of cell death in human HeLa cells at 20 nM after 24 hrs by annexin V-FITC staining based flow cytometry.
In test [10] the target is T1, Tubulin (Homo sapiens). The test can be described thus: Inhibition of tubulin polymerization in human HeLa cells assessed as formation of sparse tubulin foci at >= 50 nM by DAPI staining based immunofluorescence analysis. It is filed as cell-based. Summed up:
as §1

For test [11], the target named is T1, Tubulin (Homo sapiens). The test can be described thus: Inhibition of tubulin polymerization in human HeLa cells assessed as fragmented or multipolar spindles formation at 20 nM by DAPI staining based immunofluorescence analysis. It is filed as cell-based. The method in brief:
as §1

As a reminder, the pIC50 is −log10 of the IC50, conventionally taken in molar units. A higher pIC50 goes with a small IC50. By inhibition is commonly meant the percentage by which the read-out fell short of the control. Consider `COc1cc(Sc2c[nH]c3ccc(-c4cccs4)cc23)cc(OC)c1OC`, for which, in test [1], the pIC50 is 5.89. The compound further yielded an inhibition in test [2] of 76%.

`COc1cc(Sc2c[nH]c3ccc(-c4ccco4)cc23)cc(OC)c1OC`: the pIC50 in test [1] was 6.06. In test [2], this compound showed an inhibition of 81%.

As to `CC(=O)O[C@H]1C(=O)[C@@]2(C)[C@H]([C@H](OC(=O)c3ccccc3)[C@]3(O)C[C@H](OC(=O)[C@H](O)[C@@H](NC(=O)c4ccccc4)c4ccccc4)C(C)=C1C3(C)C)[C@]1(OC(C)=O)CO[C@@H]1C[C@@H]2O` [PACLITAXEL], the pIC50 in test [3] was 8.26; in test [4] it was 5.58; in test [5], 8.40; in [6], 5.51.

On to `COc1cc(C(=O)c2c[nH]c3c(-c4cccs4)cccc23)cc(OC)c1OC`, for which the pIC50 in test [1] is 5.59. Further, in test [2], the inhibition is 48%.

In turn, `COc1cc(C(=O)c2c[nH]c3c(-c4ccoc4)cccc23)cc(OC)c1OC` had a pIC50 in test [1] of 5.52. Further, the inhibition in [2] was 29%.

In turn, `COc1cc(Sc2c[nH]c3c(-c4ccsc4)cccc23)cc(OC)c1OC` had a pIC50 in test [1] of 5.89. This compound showed an inhibition in test [2] of 77%.

`COc1cc(C(=O)c2c[nH]c3cc(-c4ccco4)ccc23)cc(OC)c1OC` gave a pIC50 in [1] of 6.12. This compound returned an inhibition in [2] of 96%.

In [1], `COc1cc(C(=O)c2c[nH]c3cc(-c4ccoc4)ccc23)cc(OC)c1OC` gave a pIC50 of 6.21. For the same compound, the inhibition in test [2] was determined as 96%.

For `COc1cc(Sc2c(-c3cccs3)[nH]c3ccccc23)cc(OC)c1OC`, in [1], the pIC50 was 6.13. The same compound displayed an inhibition in [2] of 88%.

`COc1cc(Sc2c[nH]c3c(-c4ccoc4)cccc23)cc(OC)c1OC` had a pIC50 in test [1] of 5.89. In test [2], this compound had an inhibition of 86%.

On to `COc1ccc(/C=C\c2cc(OC)c(OC)c(OC)c2)cc1O` [COMBRETASTATIN A4], for which the pIC50 in test [3] was 7.89 to 8.30; in test [5] it was 8.40; in test [6], 8.46.

As to `COc1cc(Sc2c[nH]c3c(-c4cccs4)cccc23)cc(OC)c1OC`, the pIC50 in test [1] was 6.24. The compound further showed an inhibition in test [2] of 89%. Also, the inhibition result in test [7] and in test [8] was “Active” in each case.

In turn, `COc1cc(C(=O)c2c[nH]c3cc(-c4cccs4)ccc23)cc(OC)c1OC` had a pIC50 in test [1] of 6.42. The inhibition in test [2] worked out at 96%.

`COc1cc(Sc2c[nH]c3cc(-c4cccs4)ccc23)cc(OC)c1OC` showed a pIC50 in test [1] of 6.33. This compound also gave an inhibition in test [2] of 95%.

With `CC[C@]1(O)C[C@@H]2CN(CCc3c([nH]c4ccccc34)[C@@](C(=O)OC)(c3cc4c(cc3OC)N(C)[C@H]3[C@@](O)(C(=O)OC)[C@H](OC(C)=O)[C@]5(CC)C=CCN6CC[C@]43[C@@H]65)C2)C1`, in test [9], the outcome was Active.

`COc1cc(Sc2c[nH]c3ccc(-c4ccoc4)cc23)cc(OC)c1OC` had a pIC50 in test [1] of 5.74. The compound also came in with an inhibition in test [2] of 63%.

Turning to `COc1cc(Sc2c[nH]c3cc(-c4ccoc4)ccc23)cc(OC)c1OC`, the pIC50 in [1] is 5.64. Besides, the inhibition in [2] worked out at 90%.

Compound `COc1cc(Sc2c[nH]c3cc(-c4ccsc4)ccc23)cc(OC)c1OC` showed a pIC50 in test [1] of 6.24. This compound displayed an inhibition in test [2] of 97%. The inhibition entry in test [10] and in test [11] was “Active” throughout.

Compound `COc1cc(Sc2c[nH]c3cc(-c4ccco4)ccc23)cc(OC)c1OC` had a pIC50 in test [1] of 6.23. Further, the inhibition in test [2] is 97%.

In turn, `COc1cc(C(=O)c2c[nH]c3c(-c4ccsc4)cccc23)cc(OC)c1OC` showed a pIC50 in test [1] of 5.21.

In turn, `COc1cc(C(=O)c2c[nH]c3c(-c4ccco4)cccc23)cc(OC)c1OC` returned an inhibition in [2] of 70%.

In turn, `COc1cc(Sc2c[nH]c3ccc(-c4ccsc4)cc23)cc(OC)c1OC` showed a pIC50 in test [1] of 5.77. This compound also yielded an inhibition in [2] of 72%.

`COc1cc(C(=O)c2c[nH]c3cc(-c4ccsc4)ccc23)cc(OC)c1OC`: the pIC50 in test [1] is 6.22. In [2], this compound came in with an inhibition of 94%.

With `COc1cc(Sc2c[nH]c3c(-c4ccco4)cccc23)cc(OC)c1OC`, the pIC50 in [1] is 6.19. In test [2], this compound returned an inhibition of 95%.
